{
  "source": "paper PMC2932756",
  "about": "(Chemico-biological interactions, 2010)",
  "key": {"[1]": {"assay": "UV-VIS spectroscopy, stability of CAPE alone in solution", "type": "physicochemical", "conditions": "CAPE 100 μM alone, phosphate buffer pH 7.4", "in_short": "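Test compound 100 μM alone in 0.1 M phosphate buffer, pH 7.4, containing 1 mM DETAPAC; UV-visible spectrum recorded as the no-enzyme control for spectra of enzymatic oxidation, which were taken every two minutes.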"}, "[2]": {"test_system": "prostate (PC-3) cells", "assay": "MTT cell viability assay, PC-3", "type": "cell-based, human", "conditions": "CAPE 15 μM, 48 h", "in_short": "(§1)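 24-well plates, 40,000 cells/well (SK-MEL-5 4,000/well) in 400 μL medium with 10% FBS, 24 h adhesion. Media: MEM Alpha for SK-MEL-5, MeWo and C32; DMEM for B16-F0 and B16-F10; McCoy's 5A for Saos-2; Leibovitz's L-15 for SW-620; RPMI for PC-3. Test compound 15 μM for 48 h; MTT 4 h, DMSO solubilisation for 2 h in the dark, A570. Viability relative to each line's untreated control.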"}, "[3]": {"test_system": "oral cancer cells", "conditions": "read-out: IC50, cytotoxicity; 48 h; cited from earlier work"}, "[4]": {"test_system": "SK-MEL-28 melanoma cells", "assay": "MTT cell viability assay, IC50", "type": "cell-based, human"}, "[5]": {"test_system": "SV40 transformed keratinocytes", "conditions": "read-out: IC50, inhibition of proliferation; 48 h; cited from earlier work"}, "[6]": {"test_system": "melanocytic SK-MEL-28 cells", "assay": "Intracellular GSH measurement, SK-MEL-28", "type": "cell-based, human", "conditions": "2 h", "in_short": "(§2)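 Cells from 90-95% confluent cultures seeded at 1 million cells/mL in MEM Alpha with 10% FBS in 24-well plates, 3 h at 37 °C, then given 1 mL medium with test compound (15-200 μM) for 1, 2 or 3 h. Detached with trypsin-EDTA, lysed with 3% sulphosalicylic acid, spun at 14,000 rpm and 4 °C for 10 min; supernatant diluted 10-fold. GSH by DTNB/NADPH (0.3 mM)/GSSG reductase recycling, A405 every 30 s over 4 min.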"}, "[7]": {"test_system": "SK-MEL-28 cells", "assay": "MTT assay in tyrosinase shRNA transfected SK-MEL-28 cells", "type": "cell-based, human", "conditions": "CAPE 15 μM, 48 h", "in_short": "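SK-MEL-28 cells seeded at 160,000/well in 6-well plates; after 24 h transfected with tyrosinase shRNA clone (FuGENE6). 24 h later, untransfected, tyrosinase-shRNA and non-specific shRNA cells given test compound 15 μM for a further 48 h. Viability by MTT: 4 h with dye, DMSO solubilisation for 2 h at room temperature in the dark, A570. Three experiments averaged.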"}, "[8]": {"test_system": "amelanotic C32 melanoma cells", "assay": "Reactive oxygen species", "type": "cell-based, human", "conditions": "CAPE 15-300 μM", "in_short": "(§3)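 Cells seeded at 40,000/well in black 96-well plates, 24 h at 37 °C. Medium replaced with 2′,7′-dichlorofluorescein diacetate, then test compound added; fluorescence read from the moment of addition (ex 485, em 535 nm). In SK-MEL-28 only: dicoumarol 10 μM, 1-bromoheptane 75 μM, cyclosporin A 15 μM or trifluoperazine 15 μM included. Six replicates averaged.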"}, "[9]": {"assay": "Partition coefficient, distribution coefficient and water solubility", "conditions": "pH 7.4"}, "[10]": {"test_system": "amelanotic C32 melanoma cells", "assay": "Intracellular GSH measurement, C32", "type": "cell-based, human", "conditions": "2 h", "in_short": "as §2"}, "[11]": {"test_system": "MeWo melanoma cells", "assay": "MTT cell viability assay, MeWo", "type": "cell-based, human", "conditions": "CAPE 15 μM, 48 h", "in_short": "as §1"}, "[12]": {"test_system": "SK-MEL-28 melanoma cells", "assay": "MTT assay using biochemical modulators in SK-MEL-28 melanoma cells", "type": "cell-based, human", "conditions": "48 h", "in_short": "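SK-MEL-28 cells in MEM Alpha with 10% FBS, 40,000/well in 24-well plates, 24 h to adhere. DMSO-dissolved modulators (1-bromoheptane 75 μM, dicoumarol 10 μM, cyclosporin A 15 μM, trifluoperazine 15 μM) added 20 min before test compound. Viability by MTT 48 h after compound addition: 4 h with dye, DMSO solubilisation for 2 h in the dark, A570.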"}, "[13]": {"test_system": "colorectal adenocarcinoma (SW-620) cells", "assay": "MTT cell viability assay, SW-620", "type": "cell-based, human", "conditions": "CAPE 15 μM, 48 h", "in_short": "as §1"}, "[14]": {"test_system": "CYP2E1 induced rat liver microsomes", "assay": "GSH depletion by rat liver P450 microsomal preparation/NADPH/O2", "conditions": "CYP2E1 pyrazole induced microsomes, 2 h incubation"}, "[15]": {"test_system": "human leukemia HL-60 cells", "conditions": "read-out: IC50, growth arrest; 48 h; cited from earlier work"}, "[16]": {"test_system": "amelanotic C32 cells", "assay": "MTT cell viability assay, C32", "type": "cell-based, human", "conditions": "CAPE 15 μM, 48 h", "in_short": "as §1"}, "[17]": {"test_system": "melanocytic SK-MEL-28 melanoma cells", "assay": "Reactive oxygen species", "type": "cell-based, human", "in_short": "as §3"}, "[18]": {"test_system": "SK-MEL-28 cells", "assay": "Mitochondrial membrane potential", "type": "cell-based, human", "in_short": "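SK-MEL-28 cells seeded at 160,000/well in 6-well plates in MEM and left overnight; cyclosporin A 15 μM or ethylenediamine 1 mM added 24 h before test compound (15-50 μM; controls 1% DMSO). After 48 h, TMRM added for 30 min at 37 °C in the dark. Cells detached with versene, pelleted, resuspended in PBS. Flow cytometry on 10,000 events; arithmetic mean fluorescence, triplicates.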"}, "[19]": {"test_system": "SK-MEL-5 melanoma cells", "assay": "MTT cell viability assay, SK-MEL-5", "type": "cell-based, human", "conditions": "CAPE 15 μM, 48 h", "in_short": "as §1"}},
  "data": [
    {"smiles": "O=C(/C=C/c1ccc(O)c(O)c1)OCCc1ccccc1", "note": "[CAPE, Caffeic Acid Phenylethyl Ester]", "values": [
      {"measurement": "stability of spectrum in solution (auto-oxidation)", "setting": "[1]", "value": "stable"},
      {"measurement": "cell viability", "setting": "[2]", "value": "88±3", "unit": "%"},
      {"measurement": "IC50", "setting": "[3]", "value": 75, "unit": "µM"},
      {"measurement": "LD50 (day 2) SK-MEL-28 / IC50 (48 h)", "setting": "[4]; MTT assay, 48 h incubation", "value": 15, "unit": "µM"},
      {"measurement": "toxicity relative to caffeic acid, based on IC50 (48 h)", "setting": "[4]; SK-MEL-28", "value": 153, "unit": "fold"},
      {"measurement": "IC50", "setting": "[5]", "value": 7, "unit": "µM"},
      {"measurement": "intracellular GSH depleted", "setting": "[6]; CAPE 15 μM", "value": "11±4", "unit": "%"},
      {"measurement": "intracellular GSH depleted", "setting": "[6]; CAPE 50 μM", "value": "19±2", "unit": "%"},
      {"measurement": "intracellular GSH depleted", "setting": "[6]; CAPE 100 μM", "value": "26±1", "unit": "%"},
      {"measurement": "intracellular GSH depleted", "setting": "[6]; CAPE 200 μM", "value": "54±1", "unit": "%"},
      {"measurement": "cell viability, tyrosinase shRNA transfected cells", "setting": "[7]", "value": "87±5", "unit": "%"},
      {"measurement": "cell viability, untransfected cells", "setting": "[7]", "value": "43±6", "unit": "%"},
      {"measurement": "ROS formation", "setting": "[8]", "value": "no significant ROS was formed"},
      {"measurement": "ionized at physiological pH", "setting": "[9]", "value": "not significantly ionized"},
      {"measurement": "lipid solubility relative to caffeic acid (antilog LogD)", "setting": "[9]", "value": "40,000 fold"},
      {"measurement": "intracellular GSH depleted", "setting": "[10]; CAPE 15 μM", "value": "3±2", "unit": "%"},
      {"measurement": "intracellular GSH depleted", "setting": "[10]; CAPE 50 μM", "value": "10±2", "unit": "%"},
      {"measurement": "intracellular GSH depleted", "setting": "[10]; CAPE 100 μM", "value": "13±3", "unit": "%"},
      {"measurement": "intracellular GSH depleted", "setting": "[10]; CAPE 200 μM", "value": "24±2", "unit": "%"},
      {"measurement": "cell viability", "setting": "[11]", "value": "51±6", "unit": "%"},
      {"measurement": "increase of CAPE toxicity by 1-bromoheptane (BH)", "setting": "[12]; CAPE 7.5 μM + BH 75 μM", "value": 26, "unit": "%"},
      {"measurement": "enhancement of CAPE toxicity by dicoumarol", "setting": "[12]; CAPE 7.5 μM + dicoumarol 10 μM", "value": 39, "unit": "%"},
      {"measurement": "viability, CAPE incubated alone", "setting": "[12]; CAPE 30 μM", "value": "23±2", "unit": "%"},
      {"measurement": "cell viability", "setting": "[13]", "value": "89±3", "unit": "%"},
      {"measurement": "GSH depleted per mole of CAPE, rat liver microsomes", "setting": "[14]", "value": "0.5 mole GSH per one mole of CAPE"},
      {"measurement": "IC50", "setting": "[15]", "value": 2.5, "unit": "µM"},
      {"measurement": "cell viability", "setting": "[16]", "value": "86±4", "unit": "%"},
      {"measurement": "ROS formation, CAPE + BH", "setting": "[17]; BH 75 μM", "value": "11±2", "unit": "fold"},
      {"measurement": "ROS formation, CAPE + TF", "setting": "[17]; CAPE 15 μM + TF 15 μM, 40 min", "value": "5±1", "unit": "fold"},
      {"measurement": "ROS formation, CAPE alone", "setting": "[17]; CAPE 15 μM, 40 min", "value": "8±1", "unit": "fold"},
      {"measurement": "ROS formation", "setting": "[17]; CAPE 15-300 μM, various time points", "value": "concentration- and time-dependent escalation in ROS formation"},
      {"measurement": "ROS formation, CAPE + CS", "setting": "[17]; CS 15 μM", "value": "4±1", "unit": "fold"},
      {"measurement": "ROS formation, CAPE + DC", "setting": "[17]; DC 10 μM", "value": "12±2", "unit": "fold"},
      {"measurement": "decrease in mitochondrial membrane potential", "setting": "[18]; CAPE 15 μM", "value": "17±1", "unit": "%"},
      {"measurement": "decrease in mitochondrial membrane potential in the presence of CS", "setting": "[18]; CAPE 15 μM + CS 15 μM", "value": "8±1", "unit": "%"},
      {"measurement": "decrease in mitochondrial membrane potential in the presence of ethylenediamine", "setting": "[18]; CAPE 15 μM + ethylenediamine 1 mM", "value": "4±1", "unit": "%"},
      {"measurement": "decrease in mitochondrial membrane potential", "setting": "[18]; CAPE 30 μM", "value": "20±2", "unit": "%"},
      {"measurement": "decrease in mitochondrial membrane potential in the presence of CS", "setting": "[18]; CAPE 30 μM + CS 15 μM", "value": "12±1", "unit": "%"},
      {"measurement": "decrease in mitochondrial membrane potential in the presence of ethylenediamine", "setting": "[18]; CAPE 30 μM + ethylenediamine 1 mM", "value": "10±1", "unit": "%"},
      {"measurement": "cell viability", "setting": "[19]", "value": "57±3", "unit": "%"}
    ]}
  ]
}
